As usually defined, the IC50 is the concentration at which inhibition is half-maximal. High values mean weaker potency in that assay, low ones greater potency in that assay. A word on the inhibition: it is the relative decrease from the control value, in per cent.

IC50 and inhibition data for 13 molecules are collected here from ChEMBL document CHEMBL4387722.

Test [1] concerns the target T1, Phosphotyrosine protein phosphatase (Mycobacterium tuberculosis, UniProt A0A045ISB3).
T1 sequence (A0A045ISB3 whole entry): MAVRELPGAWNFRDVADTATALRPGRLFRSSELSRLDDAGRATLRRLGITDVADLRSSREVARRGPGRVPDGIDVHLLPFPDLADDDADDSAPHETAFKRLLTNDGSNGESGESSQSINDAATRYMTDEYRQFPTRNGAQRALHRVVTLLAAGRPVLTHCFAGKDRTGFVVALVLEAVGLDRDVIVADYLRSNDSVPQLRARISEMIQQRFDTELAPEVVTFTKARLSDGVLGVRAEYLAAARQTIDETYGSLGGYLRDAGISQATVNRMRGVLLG
In words: Inhibition of Mycobacterium tuberculosis His-tagged PtpB expressed in Escherichia coli Rosetta 2 (DE3) using pNPP as substrate after 30 mins by spectrophotometric method.

The target in test [2] is T2, Tyrosine-protein phosphatase non-receptor type 1 (Homo sapiens, UniProt P18031).
T2 sequence (P18031 whole entry): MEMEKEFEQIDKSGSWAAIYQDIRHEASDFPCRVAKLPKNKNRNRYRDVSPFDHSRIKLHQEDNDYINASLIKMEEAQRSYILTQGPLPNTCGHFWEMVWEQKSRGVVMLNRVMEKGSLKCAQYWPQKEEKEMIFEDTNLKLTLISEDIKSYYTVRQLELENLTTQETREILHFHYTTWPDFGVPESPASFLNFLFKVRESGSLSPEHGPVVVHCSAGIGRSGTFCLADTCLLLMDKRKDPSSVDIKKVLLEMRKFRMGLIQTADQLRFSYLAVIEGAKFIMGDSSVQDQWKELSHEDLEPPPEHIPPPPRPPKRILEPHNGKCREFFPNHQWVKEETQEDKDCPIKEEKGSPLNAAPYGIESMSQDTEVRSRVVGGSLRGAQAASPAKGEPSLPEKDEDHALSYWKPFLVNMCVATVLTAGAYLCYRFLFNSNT
In words: Inhibition of human PTPN1 expressed in Escherichia coli Rosetta 2 (DE3) using pNPP as substrate after 45 mins by spectrophotometric method.

The target in test [3] is T3, Tyrosine-protein phosphatase non-receptor type 2 (Homo sapiens, UniProt P17706).
T3 sequence (P17706 whole entry): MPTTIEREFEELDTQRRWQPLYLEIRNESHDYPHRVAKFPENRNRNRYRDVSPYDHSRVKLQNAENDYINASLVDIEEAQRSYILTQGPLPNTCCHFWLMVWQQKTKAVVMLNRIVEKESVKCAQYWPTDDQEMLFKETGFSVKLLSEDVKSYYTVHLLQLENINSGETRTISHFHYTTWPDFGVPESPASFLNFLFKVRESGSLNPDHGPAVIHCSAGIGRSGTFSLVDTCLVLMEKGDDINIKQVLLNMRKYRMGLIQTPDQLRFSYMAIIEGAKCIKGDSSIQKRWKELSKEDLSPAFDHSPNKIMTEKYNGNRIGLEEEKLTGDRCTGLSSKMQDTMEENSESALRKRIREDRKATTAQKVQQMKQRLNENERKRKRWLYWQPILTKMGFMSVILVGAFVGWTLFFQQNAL
In words: Inhibition of human PTPN2 expressed in Escherichia coli Rosetta 2 (DE3) using pNPP as substrate after 45 mins by spectrophotometric method.

For test [4], the target named is T4, Tyrosine-protein phosphatase non-receptor type 5 (Homo sapiens, UniProt P54829).
T4 sequence (P54829 whole entry): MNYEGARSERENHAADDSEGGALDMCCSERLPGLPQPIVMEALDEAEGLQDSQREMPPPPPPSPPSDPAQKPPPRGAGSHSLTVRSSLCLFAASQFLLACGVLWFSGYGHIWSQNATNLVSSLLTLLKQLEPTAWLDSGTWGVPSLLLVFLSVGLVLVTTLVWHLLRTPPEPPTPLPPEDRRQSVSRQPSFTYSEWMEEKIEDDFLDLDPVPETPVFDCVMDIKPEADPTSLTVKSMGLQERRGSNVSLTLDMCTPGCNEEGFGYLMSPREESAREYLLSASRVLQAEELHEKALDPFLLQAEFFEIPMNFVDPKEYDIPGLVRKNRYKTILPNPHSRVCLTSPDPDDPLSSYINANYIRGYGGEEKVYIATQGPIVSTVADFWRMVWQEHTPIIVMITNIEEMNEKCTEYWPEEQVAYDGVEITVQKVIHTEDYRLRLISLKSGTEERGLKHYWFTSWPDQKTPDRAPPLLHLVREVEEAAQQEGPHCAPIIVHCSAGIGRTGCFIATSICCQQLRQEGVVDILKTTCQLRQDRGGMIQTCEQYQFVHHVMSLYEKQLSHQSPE
In words: Inhibition of human PTPN5 expressed in Escherichia coli Rosetta 2 (DE3) using pNPP as substrate after 45 mins by spectrophotometric method.

The subject of test [5] is Mycobacterium tuberculosis. In words: Antitubercular activity against Mycobacterium tuberculosis H37Rv after 5 days at 200 uM relative to control. Type of test: functional. Particulars: 120 h. The essentials: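 M. tuberculosis grown in liquid culture with compound at a fixed 200 μM for 5 days. Growth inhibition expressed as percent of control.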

`O=C(O)c1cccc(S(=O)(=O)Nc2ccc(-c3nc4cc(NS(=O)(=O)c5cccc(C(=O)O)c5)ccc4o3)cc2)c1`: the IC50 in test [1] was 9.9 µM; in test [2], greater than 100 µM; in test [3] it was greater than 100 µM; in test [4], greater than 100 µM. In test [5], the inhibition at 200 µM came to 7%.
On to `O=S(=O)(Nc1ccc(-c2nc3cc(NS(=O)(=O)c4ccc5ncsc5c4)ccc3o2)cc1)c1ccc2ncsc2c1`, for which the IC50 was 20 µM in test [1], 7 µM in test [2], 12 µM in test [3] and 20 µM in test [4]. The molecule further registered an inhibition at 200 µM in test [5] of 0%.
`O=S(=O)(Nc1ccc(-c2nc3cc(NS(=O)(=O)c4cccc5ccccc45)ccc3o2)cc1)c1ccc(Cl)s1`: the IC50 stood at 2.2 µM in test [1], 6.5 µM in test [2], 7.3 µM in test [3] and 5.1 µM in test [4]. The molecule further came in with an inhibition at 200 µM in test [5] of 12%.
For `O=S(=O)(Nc1ccc(-c2nc3cc(NS(=O)(=O)c4cccc5nsnc45)ccc3o2)cc1)c1cccc2nsnc12`, the IC50 is 7 µM in test [1], 10 µM in test [2], 17 µM in test [3] and 17 µM in test [4]. This molecule yielded an inhibition at 200 µM in test [5] of 0%.
For `O=S(=O)(Nc1ccc(-c2nc3cc(NS(=O)(=O)c4ccc(Cl)s4)ccc3o2)cc1)c1ccccc1`, the IC50 in test [1] was 6.7 µM; in test [2] it was 19 µM; in test [3], 29 µM; in test [4] it was 17 µM. Moreover, at 200 µM the inhibition in test [5] was 41%.
On to `COc1cccc(S(=O)(=O)Nc2ccc(-c3nc4cc(NS(=O)(=O)c5cccc(OC)c5)ccc4o3)cc2)c1`, for which the IC50 in test [1] came to 9.4 µM; in test [2], 18 µM; in test [3] it was 16 µM; in test [4], 22 µM. In addition, the inhibition at 200 µM in test [5] came out at 0%.
For `O=S(=O)(Nc1ccc2oc(-c3ccc(NS(=O)(=O)c4ccc(Cl)s4)cc3)nc2c1)c1ccc2ccccc2c1`, the IC50 worked out at 5.4 µM in test [1], 7.9 µM in test [2], 7.4 µM in test [3] and 7.7 µM in test [4]. In test [5], this molecule showed an inhibition at 200 µM of 0%.
Take `COc1ccc(S(=O)(=O)Nc2ccc(-c3nc4cc(NS(=O)(=O)c5ccc(Cl)s5)ccc4o3)cc2)cc1`: the IC50 in test [1] came to 11 µM; in test [2], 11 µM; in test [3] it was 16 µM; in test [4], 16 µM. Also, the inhibition at 200 µM in test [5] stood at 25%.
For the molecule `COC(=O)c1cccc(S(=O)(=O)Nc2ccc(-c3nc4cc(NS(=O)(=O)c5cccc(C(=O)OC)c5)ccc4o3)cc2)c1`, the IC50 came out at 5.8 µM in test [1], 17 µM in test [2], 13 µM in test [3] and 16 µM in test [4]. The molecule further showed an inhibition at 200 µM in test [5] of 0%.
Consider `O=[N+]([O-])c1cc(S(=O)(=O)Nc2ccc(-c3nc4cc(NS(=O)(=O)c5ccc(Cl)s5)ccc4o3)cc2)ccc1Cl`, for which the IC50 in test [1] was found to be 4 µM; in test [2], 8 µM; in test [3] it was 18 µM; in test [4] it was 15 µM. The molecule also came in with an inhibition at 200 µM in test [5] of 29%.
The matching figures for `CCCS(=O)(=O)Nc1ccc(-c2nc3cc(NS(=O)(=O)CCC)ccc3o2)cc1`: greater than 100 µM, greater than 100 µM, greater than 100 µM, 83 µM and 13%.
The like results for `O=S(=O)(Nc1ccc(-c2nc3cc(NS(=O)(=O)c4cccc(C(F)(F)F)c4)ccc3o2)cc1)c1cccc(C(F)(F)F)c1` were, in that order, 2.9 µM, 12 µM, 12 µM, 16 µM and 0%.
The matching figures for `O=S(=O)(Nc1ccc2oc(-c3ccc(NS(=O)(=O)c4cccc5ccccc45)cc3)nc2c1)c1ccc(Cl)s1`: 2.7 µM, 5.4 µM, 15 µM, 9.1 µM and 0%.
